Laboratory results as given in ChEMBL document CHEMBL1250433, “Synthesis of 5-arylidene-2-amino-4-azolones and evaluation of their anticancer activity” (2010).

What was measured:
Format in all cases: functional
OVCAR-3 = experiment: Cytotoxicity against human OVCAR-3 cells; conditions: for TGI: read-out: pTGI (converted)
Method in brief: (§1)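 Tested in the US National Cancer Institute 60 human tumour cell line screen. Dose-response parameters were calculated per cell line: GI50 (molar concentration giving 50% net growth inhibition), TGI (molar concentration giving total growth inhibition) and LC50 (molar concentration giving 50% net cell kill).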

SW-620 = experiment: Cytotoxicity against human SW620 cells; conditions: for TGI: read-out: pTGI (converted); method in brief: as §1
PC-3 = experiment: Cytotoxicity against human PC3 cells; conditions: for TGI: read-out: pTGI (converted); method in brief: as §1
SR = experiment: Cytotoxicity against human SR cells; conditions: for TGI: read-out: pTGI (converted); method in brief: as §1
CAKI-1 = experiment: Cytotoxicity against human Caki1 cells; conditions: for TGI: read-out: pTGI (converted); method in brief: as §1
U-251 = experiment: Cytotoxicity against human U251 cells; method in brief: as §1
MCF7 = experiment: Cytotoxicity against human MCF7 cells; conditions: for TGI: read-out: pTGI (converted); method in brief: as §1
RPMI-8226 = experiment: Cytotoxicity against human RPMI8226 cells; method in brief: as §1
K562 = experiment: Cytotoxicity against human K562 cells; method in brief: as §1
NCI-H23 = experiment: Cytotoxicity against human NCI-H23 cells; conditions: for TGI: read-out: pTGI (converted); method in brief: as §1
MOLT-4 = experiment: Cytotoxicity against human MOLT4 cells; method in brief: as §1
MDA-MB-435 = experiment: Cytotoxicity against human MDA-MB-435 cells; conditions: for TGI: read-out: pTGI (converted); method in brief: as §1
CCRF-CEM = experiment: Cytotoxicity against human CCRF-CEM cells; conditions: for TGI: read-out: pTGI (converted); method in brief: as §1
RXF 393 = experiment: Cytotoxicity against human RXF393 cells; method in brief: as §1
NCI-H460 = experiment: Cytotoxicity against human NCI-H460 cells; conditions: for TGI: read-out: pTGI (converted); method in brief: as §1
HL-60(TB) = experiment: Cytotoxicity against human HL-60(TB) cells; conditions: for TGI: read-out: pTGI (converted)
Method in brief: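 Tested in the National Cancer Institute 60 human tumour cell line in vitro screen, which includes leukaemia lines. From the dose–response data, GI50 is the molar concentration giving 50% inhibition of net cell growth, TGI is total growth inhibition, and LC50 is 50% net cell kill. Values are expressed as Log GI50.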

HCT-15 = experiment: Cytotoxicity against human HCT15 cells; method in brief: as §1
SK-MEL-5 = experiment: Cytotoxicity against human SK-MEL-5 cells; method in brief: as §1
M14 = experiment: Cytotoxicity against human M14 cells; method in brief: as §1
HCC 2998 = experiment: Cytotoxicity against human HCC2998 cells; method in brief: as §1
SNB-75 = experiment: Cytotoxicity against human SNB75 cells; method in brief: as §1
NCI/ADR-RES = experiment: Cytotoxicity against human NCI/ADR-RES cells; method in brief: as §1
T47D = experiment: Cytotoxicity against human T47D cells; method in brief: as §1
OVCAR-4 = experiment: Cytotoxicity against human OVCAR4 cells; method in brief: as §1
HCT-116 = experiment: Cytotoxicity against human HCT116 cells; method in brief: as §1
COLO 205 = experiment: Cytotoxicity against human COLO205 cells; method in brief: as §1
KM12 = experiment: Cytotoxicity against human KM12 cells; method in brief: as §1
SF-295 = experiment: Cytotoxicity against human SF295 cells; method in brief: as §1
[1] = Cytotoxicity against human 786-O cells; method in brief: as §1
SF-268 = experiment: Cytotoxicity against human SF268 cells; method in brief: as §1
HOP-62 = experiment: Cytotoxicity against human HOP62 cells; method in brief: as §1
UO-31 = experiment: Cytotoxicity against human UO31 cells; conditions: for TGI: read-out: pTGI (converted); method in brief: as §1

Compound `O=C1N=C(Nc2cccc(O)c2)S/C1=C\C(Cl)=C/c1ccc([N+](=O)[O-])cc1` has a GI50 (OVCAR-3) of 372 nM, a TGI (OVCAR-3) of 955 nM and a GI50 (SW-620) of 832 nM. The TGI (SW-620) was 2630 nM.
`O=C1N=C(Nc2ccc(Cl)cc2)N/C1=C\c1ccc(Cl)cc1` gave a GI50 (PC-3) of 380 nM and a TGI (PC-3) of 4370 nM.
`CN(C1=NC(=O)/C(=C/c2cccc(Cl)c2Cl)S1)c1ccc(O)cc1` gave a GI50 (SR) of 437 nM and a TGI (SR) of 2630 nM.
Work on `O=C1N=C(Nc2ccc(O)cc2)S/C1=C\c1ccc(Cl)cc1` yielded a GI50 (OVCAR-3) of 162 nM, a TGI (OVCAR-3) of 490 nM and a GI50 (CAKI-1) of 501 nM. The TGI (CAKI-1) was 6460 nM, the GI50 (U-251) was 490 nM and the GI50 (MCF7) was 50.1 nM. For the same compound, the TGI (MCF7) was 219 nM, the GI50 (RPMI-8226) was 407 nM and the TGI (RPMI-8226; read-out: pTGI) was over 100000 nM. The GI50 (K562) was 257 nM, the GI50 (NCI-H23) was 562 nM and the TGI (NCI-H23) was 3240 nM. It also gave a GI50 (MOLT-4) of 603 nM, a TGI (MOLT-4; read-out: pTGI (converted)) of 17000 nM and a GI50 (SR) of 145 nM. It also gave a TGI (SR) of 525 nM, a GI50 (MDA-MB-435) of 398 nM and a TGI (MDA-MB-435) of 1660 nM. For the same compound, the GI50 (CCRF-CEM) was 851 nM, the TGI (CCRF-CEM) was 10200 nM and the GI50 (RXF 393) was 117 nM. For the same compound, the TGI (RXF 393; read-out: pTGI (converted)) was 3980 nM, the GI50 (NCI-H460) was 977 nM and the TGI (NCI-H460) was 87100 nM. For the same compound, the GI50 (HL-60(TB)) was 437 nM, the TGI (HL-60(TB)) was 10200 nM and the GI50 (HCT-15) was 427 nM. For the same compound, the TGI (HCT-15; read-out: pTGI) was over 100000 nM.
With `COc1ccc(CNC2=NC(=O)/C(=C/c3ccccc3Cl)N2)cc1` the GI50 (PC-3) was 91.2 nM and the TGI (PC-3) was 27500 nM.
`COc1ccc(/C=C2\SC(Nc3ccc(O)cc3)=NC2=O)cc1OC` gave a GI50 (K562) of 398 nM, a TGI (K562; read-out: pTGI (converted)) of 6760 nM and a GI50 (MDA-MB-435) of 407 nM. The TGI (MDA-MB-435) was 2040 nM.
With `O=C1N=C(Nc2ccccc2Cl)N/C1=C\c1ccc(Cl)cc1Cl` the GI50 (HL-60(TB)) was 123 nM and the TGI (HL-60(TB)) was 1820 nM.
With `CN(C1=NC(=O)/C(=C/C(Cl)=C\c2ccc([N+](=O)[O-])cc2)S1)c1ccc(O)cc1` the GI50 (SK-MEL-5) was under 10 nM and the TGI (SK-MEL-5; read-out: pTGI) was under 10 nM.
With `O=C1N=C(Nc2cccc(O)c2)S/C1=C\c1ccc(Cl)cc1` the GI50 (OVCAR-3) was 490 nM and the TGI (OVCAR-3) was 2750 nM.
For `O=C1N=C(Nc2cccc(Cl)c2)N/C1=C\c1cccc(F)c1`, the GI50 (MOLT-4) was 1050 nM.
With `O=C1N=C(Nc2ccc(O)cc2)S/C1=C\c1ccc(F)cc1` the GI50 (OVCAR-3) was 324 nM, the TGI (OVCAR-3) was 562 nM and the GI50 (CAKI-1) was 479 nM. It also gave a TGI (CAKI-1) of 2450 nM, a GI50 (MCF7) of 35.5 nM and a TGI (MCF7) of 115 nM. It also gave a GI50 (NCI-H23) of 372 nM, a TGI (NCI-H23) of 2090 nM and a GI50 (SR) of 537 nM. For the same compound, the TGI (SR) was over 100000 nM, the GI50 (MDA-MB-435) was 31.6 nM and the TGI (MDA-MB-435) was 145 nM. The GI50 (M14) was 617 nM, the TGI (M14; read-out: pTGI (converted)) was 11500 nM and the GI50 (HCC 2998) was 562 nM. It also gave a TGI (HCC 2998; read-out: pTGI (converted)) of 2140 nM, a GI50 (SNB-75) of 407 nM and a TGI (SNB-75; read-out: pTGI) of over 100000 nM. The GI50 (NCI-H460) was 263 nM, the TGI (NCI-H460) was 955 nM and the GI50 (NCI/ADR-RES) was 631 nM. The TGI (NCI/ADR-RES; read-out: pTGI (converted)) was 3160 nM, the GI50 (T47D) was 661 nM and the TGI (T47D; read-out: pTGI) was over 100000 nM. For the same compound, the GI50 (OVCAR-4) was 832 nM, the TGI (OVCAR-4; read-out: pTGI) was over 100000 nM and the GI50 (HCT-116) was 219 nM. The TGI (HCT-116; read-out: pTGI (converted)) was 4370 nM, the GI50 (COLO 205) was 631 nM and the TGI (COLO 205; read-out: pTGI) was over 100000 nM. The GI50 (KM12) was 132 nM, the TGI (KM12; read-out: pTGI (converted)) was 741 nM and the GI50 (SF-295) was 380 nM. The TGI (SF-295; read-out: pTGI (converted)) was 1910 nM, the GI50 ([1]; 786-0) was 309 nM and the TGI ([1]; 786-0, read-out: pTGI (converted)) was 10000 nM. The GI50 (SF-268) was 490 nM, the TGI (SF-268; read-out: pTGI (converted)) was 4370 nM and the GI50 (HOP-62) was 427 nM. For the same compound, the TGI (HOP-62; read-out: pTGI (converted)) was 13200 nM, the GI50 (SW-620) was 525 nM and the TGI (SW-620) was over 100000 nM. The GI50 (UO-31) was 955 nM and the TGI (UO-31) was over 100000 nM.
`O=C1N=C(NCc2ccc(Cl)cc2)N/C1=C\c1c(Cl)cccc1Cl` gave a GI50 (CCRF-CEM) of 1070 nM and a TGI (CCRF-CEM) of 29500 nM.
`COc1cc(/C=C2\SC(Nc3ccc(O)cc3)=NC2=O)ccc1OCc1ccc(F)cc1` showed a GI50 (CCRF-CEM) of 200 nM, a TGI (CCRF-CEM) of 1150 nM and a GI50 (HL-60(TB)) of 603 nM. The TGI (HL-60(TB)) was 10200 nM, the GI50 (UO-31) was 891 nM and the TGI (UO-31) was 28800 nM.
